Measurements from ChEMBL document CHEMBL1150355, “Design and evaluation of a novel series of 2,3-oxidosqualene cyclase inhibitors with low systemic exposure, relationship between pharmacokinetic properties and ocular toxicity” (Bioorg Med Chem, 2008).
The source made the active and inactive calls. No cut-off for these calls is given here.

Experiments:
Lanosterol synthase = biological target: T1, Lanosterol synthase (Homo sapiens, UniProt P48449); experiment: Inhibition of 2,3-oxidosqualene-lanosterol cyclase
T1 sequence (P48449 whole entry): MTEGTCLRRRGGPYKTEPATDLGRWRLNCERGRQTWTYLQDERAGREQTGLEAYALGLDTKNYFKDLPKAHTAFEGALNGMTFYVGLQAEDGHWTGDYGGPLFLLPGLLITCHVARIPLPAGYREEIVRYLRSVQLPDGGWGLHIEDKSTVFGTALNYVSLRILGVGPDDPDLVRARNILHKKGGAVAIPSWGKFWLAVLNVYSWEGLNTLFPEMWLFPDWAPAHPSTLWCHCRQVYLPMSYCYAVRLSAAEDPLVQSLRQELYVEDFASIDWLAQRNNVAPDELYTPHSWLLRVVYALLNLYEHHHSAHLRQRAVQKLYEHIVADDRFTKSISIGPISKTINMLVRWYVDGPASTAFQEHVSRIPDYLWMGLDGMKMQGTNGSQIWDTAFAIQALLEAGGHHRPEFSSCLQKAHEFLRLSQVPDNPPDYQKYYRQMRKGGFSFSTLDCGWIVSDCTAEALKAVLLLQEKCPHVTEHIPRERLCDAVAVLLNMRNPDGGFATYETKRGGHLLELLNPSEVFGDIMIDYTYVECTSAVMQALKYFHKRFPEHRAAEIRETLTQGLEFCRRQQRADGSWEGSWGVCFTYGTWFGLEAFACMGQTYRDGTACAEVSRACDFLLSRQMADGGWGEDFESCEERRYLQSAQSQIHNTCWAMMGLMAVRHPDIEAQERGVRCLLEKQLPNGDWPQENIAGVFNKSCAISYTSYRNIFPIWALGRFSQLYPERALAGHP
Method in brief: (§1)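 HepG2 cells were incubated 24 h with compound in BME with 10% fetal calf serum, then labelled with [14C]mevalonate (7.4 kBq). Lipids were extracted with heptane/isopropanol and separated by TLC. [14C]cholesterol, MES and DES were identified against standards and quantified by phosphorimaging, scoring cholesterol synthesis inhibition together with MES/DES formation.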

[1] = biological target: T2, Lanosterol synthase (Homo sapiens) (UniProt P48449); experiment: Inhibition of 2,3-oxidosqualene-lanosterol cyclase at 200 nM; method in brief: as §1
T2 sequence (whole entry): T1 sequence (P48449 whole entry)

Rattus norvegicus [2] = experiment: Induction of neosynthetized 2,3 mono-epoxysqualene synthesis in OFA rat liver at 2 mg/kg, po after 3 hrs relative to BIBB 515; assay type: functional
Method in brief: (§2)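 Male OFA rats dosed orally at 2 mg/kg. Sterol synthesis was labelled by ip [14C]mevalonate (370 kBq) for the final hour, giving 3 h or 8 h total exposure. Lens and liver lipids were extracted with isopropanol, separated by TLC, and cholesterol and MES radioactivity quantified by phosphorimaging. Cholesterol inhibition is relative to vehicle-treated rats, and MES as % of BIBB 515-treated rats (100%).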

Rattus norvegicus [3] = experiment: Inhibition of neosynthetized cholesterol synthesis in OFA rat liver at 2 mg/kg, po after 3 hrs; assay type: functional; method in brief: as §2
[4] = Metabolic stability in rat liver microsomes assessed as intrinsic clearance […]; assay type: ADME, Microsome

Activity [1]	IC50 (Lanosterol synthase) [nM]	SMILES	further results
		N#Cc1ccc(S(=O)(=O)NCCc2ccc(C(O)c3cccnc3)cc2)cc1 (racemic)	EC50 (Lanosterol synthase): 100 nM
inactive		CN(C)Cc1cccc(-c2ccc(CCNS(=O)(=O)c3ccc(C#N)cc3)cc2)c1	
inactive		O=C(c1ccc(Cl)cc1)N1CCN(Cc2ccc(-n3cccn3)cc2)CC1	
	3	O=C(c1ccc(Cl)cc1)N1CCN(Cc2ccc(-c3ccncc3)cc2)CC1	Activity (Rattus norvegicus [2]): 55%; inhibition in vivo at 2 mg/kg (Rattus norvegicus [3]): 64%; CLint scaled [4]: 6 mL/min/g
	63	O=S(=O)(NCCc1ccc(-c2ccc(CN3CCCC3)cc2)cc1)c1ccc(Cl)cc1	
	13	O=S(=O)(c1ccc(Cl)cc1)N1CCN(Cc2ccc(-c3ccncc3)cc2)CC1	Activity (Rattus norvegicus [2]): 45%; inhibition in vivo at 2 mg/kg (Rattus norvegicus [3]): 66%; CLint scaled [4]: 1.3 mL/min/g
inactive		Cc1nc(-c2ccc(CN3CCN(C(=O)c4ccc(Cl)cc4)CC3)cc2)no1	
	500	O=S(=O)(c1ccc(Cl)cc1)N1CCN(Cc2cccc(-c3ccncc3)c2)CC1	
inactive		Cn1cc(-c2ccc(CN3CCN(C(=O)c4ccc(Cl)cc4)CC3)cc2)cn1	

SMILES	Activity [1]	IC50 (Lanosterol synthase) [nM]	further results
Clc1ccc(CN2CCN(Cc3ccc(-c4ccncc4)cc3)CC2)cc1		316	
